Where a SMILES comes first, the peptide text is derived from it. Bridges are numbered along the chain shown (N, C = ends). [ ]: non-standard residue; d: D form. The star is where a group is joined. NOTA = O=C(O)CN1CCN(CC(=O)O)CCN(CC(=O)*)CC1; 2Nal = N[C@@H](Cc1ccc2ccccc2c1)C(=O)O; Cit = NC(=O)NCCC[C@H](N)C(=O)O
How the values were obtained:
CHO-CXCR4 and CHO tumors = type: in vivo, mice
CHO-CXCR4 cells = assay: Cell uptake, internalization and efflux of tracer; type: cell-based, Chinese hamster
Summary of the method: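 CHO-CXCR4 cells (F-12K, 10 % FBS) seeded at 1×10^5/well and given 11.1 kBq (0.3 µCi) tracer at 37 °C for 5–120 min. Blocking used 10 µg/well (22 µM) unlabeled peptide for 2 h. Cells were washed twice with cold PBS, lysed in 0.1 M NaOH and γ-counted. For internalization, an extra 1 min wash in 50 mM glycine/0.1 M NaCl, pH 2.8, was added. For efflux, cells were loaded for 2 h, then given tracer-free medium. Values are % of added activity, mean of three experiments ± SD.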

in vivo = assay: in vivo; set-up: species or system mice; conditions: mouse, iv, 100 uCi/mouse, total radioactivity

## N=C(N)NCCC[C@H](NC(=O)[C@@H]1CSSC[C@H](NC(=O)[C@H](Cc2ccc3ccccc3c2)NC(=O)[C@H](CCCNC(=N)N)NC(=O)[C@H](CCCNC(=N)N)NC(=O)CN2CCN(CC(=O)O)CCN(CC(=O)O)CC2)C(=O)N[C@@H](Cc2ccc(O)cc2)C(=O)N[C@@H](CCCNC(N)=O)C(=O)N[C@@H](CCCCN)C(=O)N[C@H](CCCCN)C(=O)N2CCC[C@H]2C(=O)N[C@@H](Cc2ccc(O)cc2)C(=O)N[C@@H](CCCNC(=N)N)C(=O)N[C@@H](CCCNC(N)=O)C(=O)N1)C(N)=O [Al[^18F]NOTA-T140] ({NOTA}-RR[2Nal]CY[Cit]K[dK]PYR[Cit]CR-NH2; disulfide 4-13)
CHO-CXCR4 and CHO tumors; co-injection of 100 µg unlabeled peptide, PET 1 h post-injection
  reduction in CHO-CXCR4 tumor uptake on blocking: 50–60%
CHO-CXCR4 and CHO tumors; mouse, in vivo
  change of tracer uptake in the bone on blocking: significantly reduced
CHO-CXCR4 cells; 2 h, 10 µg/well (22 µM) unlabeled peptide
  cell uptake with blocking by unlabeled peptide: 5.11±0.35%
CHO-CXCR4 cells; 2 h, acid wash (glycine pH 2.8) removes surface-bound tracer
  share of the uptake due to internalization: ~50%
CHO-CXCR4 cells; after 2 h loading at 37 °C, medium replaced
  efflux from the cells: slow
In vivo; biodistribution: bone
  tissue uptake at 2 h: 2.95 ± 0.74 %ID/g
In vivo; biodistribution: kidneys
  tissue uptake at 2 h: 32.8 ± 2.62 %ID/g
In vivo; biodistribution: liver
  tissue uptake at 2 h: 34.2 ± 4.98 %ID/g
In vivo; biodistribution: spleen
  tissue uptake at 2 h: 6.37 ± 1.18 %ID/g

Source: article PMC5242338 (Molecular imaging and biology : MIB : the official …, 2016)
